# Measurements gathered from unrelated publications.
# Lines come from different studies, so protocols differ.
# ADH1 W83R: ADH1 (Saccharomyces cerevisiae, UniProt P00330, W83R)
# lecA: PA-I galactophilic lectin (lecA, Pseudomonas aeruginosa, UniProt Q05097)
# Chymotrypsinogen A: Chymotrypsinogen A (Bos taurus, UniProt P00766)
SMILES,target,observed,mode,method,pH,Ki
NC(=O)C1=CN([C@@H]2O[C@H](COP(=O)(O)OP(=O)(O)OC[C@H]3O[C@@H](n4cnc5c(N)ncnc54)[C@H](O)[C@@H]3O)[C@@H](O)[C@H]2O)C=CC1,ADH1 W83R,enzyme activity,inhibitor,,,24000 nM
[N-]=[N+]=NCCCCC(=O)Nc1ccc(S[C@@H]2O[C@H](CO)[C@H](O)[C@H](O)[C@H]2O)cc1,lecA,ligand displacement,,FP,,3670 nM
CCn1c(-c2nc3cc(C(=O)N4CCC[C@@H](N)C4)cc(OC)c3n2C)cc2cccnc21,"Protein-arginine deiminase type-3 (PADI3, Homo sapiens, UniProt Q9ULW8)",enzyme activity,inhibitor,,,925000 nM
C/C(=C\C(=O)OCCCCCCCCC(=O)O)C[C@@H]1OC[C@H](C[C@@H]2O[C@H]2[C@@H](C)[C@H](C)O)[C@@H](O)[C@H]1O,"Isoleucine--tRNA ligase (ileS, Escherichia coli K-12, UniProt P00956)",enzyme activity,inhibitor,absorbance,,0.8 nM
[N-]=[N+]=NCCC(=O)Nc1ccc(S[C@@H]2O[C@H](CO)[C@H](O)[C@H](O)[C@H]2O)cc1,lecA,ligand displacement,,FP,,3960 nM
CCCC[C@H](NC(=O)[C@H](CCC(N)=O)NC(=O)[C@H](CO)NC(=O)[C@H](Cc1ccccc1)NC(=O)CCCCCN)C(=O)N[C@@H](CCCBr)B(O)O,Chymotrypsinogen A,enzyme activity,inhibitor,fluorescence,,580 nM
O=C(CCCCn1cc(CN2CCN(c3cc4c(cc3F)c(=O)c(C(=O)O)cn4C3CC3)CC2)nn1)Nc1ccc(S[C@@H]2O[C@H](CO)[C@H](O)[C@H](O)[C@H]2O)cc1,lecA,ligand displacement,,FP,,3270 nM
CCCC[C@H](NC(=O)[C@H](CCC(N)=O)NC(=O)[C@H](CO)NC(=O)[C@H](CO)NC(=O)CCCCCN)C(=O)N[C@@H](CC(C)C)B(O)O,Chymotrypsinogen A,enzyme activity,inhibitor,fluorescence,,138 nM
Cc1ccc2c(c1)c1c3n2CCNC3CCC1 (stereo not shown),"Amine oxidase [flavin-containing] A (Maoa, Rattus norvegicus, UniProt P21396)",enzyme activity,inhibitor,,pH 7.5,770 nM
CCCC[C@H](NC(=O)[C@H](CCC(N)=O)NC(=O)[C@H](CO)NC(=O)[C@H](C)NC(=O)CCCCCN)C(=O)N[C@@H](Cc1ccccc1)B(O)O,Chymotrypsinogen A,enzyme activity,inhibitor,fluorescence,,36.2 nM
OCC(F)(F)F,ADH1 W83R,enzyme activity,inhibitor,,,980000 nM
O=C(Cn1cc(CCN2CCN(c3cc4c(cc3F)c(=O)c(C(=O)O)cn4C3CC3)CC2)nn1)Nc1ccc(S[C@@H]2O[C@H](CO)[C@H](O)[C@H](O)[C@H]2O)cc1,lecA,ligand displacement,,FP,,1480 nM
CCCC[C@H](NC(=O)[C@H](CCCCN)NC(=O)[C@H](CO)NC(=O)[C@H](CO)NC(=O)OCc1ccccc1)C(=O)N[C@@H](CCCBr)B(O)O,Chymotrypsinogen A,enzyme activity,inhibitor,fluorescence,,197 nM
